In one test the test system is Staphylococcus aureus. The experiment in a line: Minimum inhibitory concentration against Staphylococcus aureus. Type of test: functional. In a few lines:
(§1)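 Growth inhibition by serial dilution. MIC reported in µg/mL as the average of triplicate measurements.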

In test [1] the target is DNA-directed RNA polymerase subunit beta (Escherichia coli K-12) (UniProt P0A8V2). The test is described as follows: In vitro percent inhibition against RNA polymerase of Escherichia coli in nucleotide coupled NADPH/pyrophosphate release assay at 10 uM. Type of test: functional. In a few lines:
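E. coli RNA polymerase activity measured in a nucleotide-coupled NADPH/pyrophosphate release assay. NADPH was read by fluorescence (emission ~440 nm) rather than absorbance at 340 nm. For weaker inhibitors, percent inhibition was recorded at 10 µM instead of an IC50.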

In test [2] the test system is Escherichia coli. The experiment in a line: Minimum inhibitory concentration against Escherichia coli (Tol C). Type of test: functional. In a few lines: as §1
Test [3] relates to Escherichia coli. The test is described as follows: Minimum inhibitory concentration against Escherichia coli. Type of test: functional. In a few lines:
as §1

In test [4] the target is DNA-directed RNA polymerase subunit beta (Escherichia coli K-12, UniProt P0A8V2). The test is described as follows: In vitro inhibitory activity against RNA polymerase of Escherichia coli. In a few lines:
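E. coli RNAP activity measured by a nucleotide-coupled assay that links pyrophosphate release to NADPH. NADPH was read by fluorescence (emission ~440 nm) instead of absorbance at 340 nm. IC50 was determined; for weak inhibitors, percent inhibition at 10 µM was reported instead. Selected compounds were also tested by radiolabeled nucleotide incorporation into RNA.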

Experimental findings from ChEMBL document CHEMBL1138635, “Myxopyronin B analogs as inhibitors of RNA polymerase, synthesis and biological evaluation” (Bioorg Med Chem Lett, 2004) are described below.

Converted amounts (≈) assume the structure as drawn. Bounds are passed on as bounds.

Chain of DNA-directed RNA polymerase subunit beta (Escherichia coli K-12) (P0A8V2 whole entry, looked up): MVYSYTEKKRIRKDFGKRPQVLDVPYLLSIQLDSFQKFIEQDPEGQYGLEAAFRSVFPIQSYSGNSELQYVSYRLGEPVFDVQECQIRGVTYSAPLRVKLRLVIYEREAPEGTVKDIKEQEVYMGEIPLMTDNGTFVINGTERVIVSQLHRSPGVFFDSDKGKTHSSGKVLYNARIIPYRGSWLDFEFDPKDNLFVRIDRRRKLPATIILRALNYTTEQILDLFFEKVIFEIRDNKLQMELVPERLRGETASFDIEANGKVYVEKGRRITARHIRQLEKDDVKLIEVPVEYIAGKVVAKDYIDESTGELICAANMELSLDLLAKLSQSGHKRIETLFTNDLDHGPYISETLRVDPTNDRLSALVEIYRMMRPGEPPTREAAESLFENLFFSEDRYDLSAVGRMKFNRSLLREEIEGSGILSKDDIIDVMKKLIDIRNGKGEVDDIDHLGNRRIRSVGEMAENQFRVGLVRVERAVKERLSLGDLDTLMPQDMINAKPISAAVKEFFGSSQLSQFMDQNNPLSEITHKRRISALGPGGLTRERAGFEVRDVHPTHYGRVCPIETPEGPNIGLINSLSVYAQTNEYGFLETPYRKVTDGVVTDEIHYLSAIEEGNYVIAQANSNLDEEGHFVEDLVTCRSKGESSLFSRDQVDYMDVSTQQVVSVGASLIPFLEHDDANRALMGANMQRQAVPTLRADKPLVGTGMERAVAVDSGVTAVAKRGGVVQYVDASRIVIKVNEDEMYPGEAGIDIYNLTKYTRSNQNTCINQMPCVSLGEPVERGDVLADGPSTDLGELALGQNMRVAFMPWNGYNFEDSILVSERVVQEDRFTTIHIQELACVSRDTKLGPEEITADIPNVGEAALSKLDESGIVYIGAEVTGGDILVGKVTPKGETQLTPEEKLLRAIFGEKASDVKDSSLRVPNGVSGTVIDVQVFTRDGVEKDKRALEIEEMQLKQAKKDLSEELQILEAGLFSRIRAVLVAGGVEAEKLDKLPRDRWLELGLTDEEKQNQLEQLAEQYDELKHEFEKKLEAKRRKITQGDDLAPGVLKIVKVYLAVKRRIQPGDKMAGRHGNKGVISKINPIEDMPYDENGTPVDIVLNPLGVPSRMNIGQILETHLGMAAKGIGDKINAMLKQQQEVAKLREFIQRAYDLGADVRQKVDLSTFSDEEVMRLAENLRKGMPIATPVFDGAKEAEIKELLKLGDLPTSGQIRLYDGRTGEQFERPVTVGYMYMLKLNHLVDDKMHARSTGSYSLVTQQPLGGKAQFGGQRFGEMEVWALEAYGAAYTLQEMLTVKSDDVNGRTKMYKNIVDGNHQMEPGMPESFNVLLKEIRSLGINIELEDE
Chain of DNA-directed RNA polymerase subunit beta (P0A8V2 whole entry): as the sequence (P0A8V2 whole entry, looked up) above

As usually defined, the MIC is the least concentration at which growth counts as inhibited. High values mean weaker potency, low ones greater potency. The term inhibition denotes the percentage by which the read-out fell short of the control. As to `CCCC/C(C)=C/C=C(\C)C(=O)c1c(O)cc(C(C)CC/C=C/C(=O)OC)oc1=O` (centres undefined), the minimum inhibitory concentration (MIC) with Staphylococcus aureus, in the test on Escherichia coli [2] and with Escherichia coli [3] was more than 64 µg/mL throughout. Further, in test [1], the inhibition is less than 20%.

`CCCC/C(C)=C/C=C(\C)C(=O)c1c(O)cc(C(C)CCCC=O)oc1=O` (centres undefined): the MIC in the test on Staphylococcus aureus, with Escherichia coli [2] and against Escherichia coli [3] was more than 64 µg/mL each time. In addition, in test [1], the inhibition is less than 20%.

For the compound `CCCC/C(C)=C/C=C(\C)C(=O)c1c(O)cc(C(C)Cc2cccc(NC(=O)OC)c2)oc1=O` (centres undefined), the MIC against Staphylococcus aureus, against Escherichia coli [2] and in the test on Escherichia coli [3] was more than 64 µg/mL each time. The same compound showed an inhibition in test [1] of less than 20%.

By IC50 is commonly meant the midpoint of a concentration-inhibition curve. Turning to `CCCC/C(C)=C/C=C(\C)C(=O)c1c(O)cc(C(C)CC/C=C\NC(=O)OC)oc1=O` (centres undefined), the MIC was 4 µg/mL (≈ 9.27 µM) with Staphylococcus aureus, 4 µg/mL (≈ 9.27 µM) against Escherichia coli [2] and more than 64 µg/mL in the test on Escherichia coli [3]. In test [4], this compound had a concentration for half-maximal inhibition (IC50) of 1260 nM.

In the case of `CCCC/C(C)=C/C=C(\C)C(=O)c1c(O)cc(C(C)CC/C=C/NC(=O)OC)oc1=O` (centres undefined), the figures for the minimal inhibitory concentration (MIC) against Staphylococcus aureus, in the test with Escherichia coli [2] and in the test with Escherichia coli [3] were 1 µg/mL (≈ 2.32 µM), 2 µg/mL (≈ 4.63 µM) and more than 64 µg/mL, respectively. In test [4], this compound registered an IC50 of 920 nM.

Turning to `CCCC/C(C)=C/CNC(=O)c1c(O)cc(C(C)CC/C=C/NC(=O)OC)oc1=O` (centres undefined), the minimum inhibitory concentration (MIC) with Staphylococcus aureus, in the test on Escherichia coli [2] and in the test on Escherichia coli [3] was more than 64 µg/mL throughout. This compound also had an inhibition in test [1] of less than 20%.

With `CCCC/C(C)=C/C=C/C(=O)c1c(O)cc(C(C)CC/C=C/NC(=O)OC)oc1=O` (centres undefined), the minimal inhibitory concentration (MIC) against Staphylococcus aureus is 64 µg/mL (≈ 153 µM); with Escherichia coli [2], 32 µg/mL (≈ 76.6 µM); against Escherichia coli [3] it was more than 64 µg/mL. Also, the inhibition in test [1] was determined as 70%.

As for `CCCC/C=C/C=C(\C)C(=O)c1c(O)cc(C(C)CC/C=C/NC(=O)OC)oc1=O` (centres undefined), the MIC with Staphylococcus aureus was 16 µg/mL (≈ 38.3 µM); with Escherichia coli [2], 2 µg/mL (≈ 4.79 µM); in the test on Escherichia coli [3] it was more than 64 µg/mL. Also, in test [4], it took 1040 nM to reach half-maximal inhibition (IC50).

As to `CCCC/C(C)=C/C=C(\C)C(=O)c1c(O)cc(C(C)CCCCNC(=O)OC)oc1=O` (centres undefined), the MIC in the test on Staphylococcus aureus is 64 µg/mL (≈ 148 µM); against Escherichia coli [2] it was 8 µg/mL (≈ 18.5 µM); in the test with Escherichia coli [3], more than 64 µg/mL. In test [4], it took 4000 nM to reach half-maximal inhibition (IC50).

`CCCC/C(C)=C/C=C(\C)C(=O)c1c(OC)cc(C(C)CC/C=C/NC(=O)OC)oc1=O` (centres undefined): the minimal inhibitory concentration (MIC) in the test with Staphylococcus aureus, against Escherichia coli [2] and against Escherichia coli [3] was more than 64 µg/mL each time. Moreover, the half-maximal inhibitory concentration (IC50) in test [4] was 4200 nM.

In the case of `CCC(=O)c1c(O)cc(C(C)CC/C=C/NC(=O)OC)oc1=O` (centres undefined), the minimum inhibitory concentration (MIC) in the test with Staphylococcus aureus, against Escherichia coli [2] and against Escherichia coli [3] was more than 64 µg/mL each time. This compound also gave an inhibition in test [1] of less than 20%.

With `CCCC/C(C)=C/C=C(\C)C(=O)c1c(O)cc(C(C)CC/C=C/NC(=O)OCCN(C)C)oc1=O` (centres undefined), the minimal inhibitory concentration (MIC) against Staphylococcus aureus, with Escherichia coli [2] and against Escherichia coli [3] was more than 64 µg/mL each time. Further, the inhibition in test [1] was less than 20%.

Take `CCCC/C(C)=C/C=C(\C)C(=O)c1c(O)cc(CCC/C=C/NC(=O)OC)oc1=O` [DESMETHYL MYXOPYRONIN B]: the minimum inhibitory concentration (MIC) in the test with Staphylococcus aureus was 4 µg/mL (≈ 9.58 µM); against Escherichia coli [2] it was 1 µg/mL (≈ 2.4 µM); against Escherichia coli [3] it was more than 64 µg/mL. For the same compound, the IC50 in test [4] came to 340 nM.

For `CCCC/C(C)=C/C=C(\C)C(=O)c1c(O)cc(C(C)Cc2ccc(NC(=O)OC)cc2)oc1=O` (centres undefined), the minimum inhibitory concentration (MIC) in the test on Staphylococcus aureus, in the test with Escherichia coli [2] and against Escherichia coli [3] was more than 64 µg/mL each time. The compound further showed an inhibition in test [1] of less than 20%.

Consider `CCCC/C(C)=C\C=C(\C)C(=O)c1c(O)cc(C(C)CC/C=C/NC(=O)OC)oc1=O` (centres undefined), for which the MIC was 16 µg/mL (≈ 37.1 µM) against Staphylococcus aureus, 16 µg/mL (≈ 37.1 µM) in the test with Escherichia coli [2] and more than 64 µg/mL in the test with Escherichia coli [3]. Also, in test [4], inhibition was half-maximal at 2500 nM (IC50).

For the compound `CCCC/C(C)=C/C=C(\C)C(=O)c1c(O)cc(C(C)CC/C=C/NC(=O)OCCN2CCOCC2)oc1=O` (centres undefined), the MIC with Staphylococcus aureus, with Escherichia coli [2] and against Escherichia coli [3] was more than 64 µg/mL in each case. The compound further gave an inhibition in test [1] of less than 20%.
